Data taken from publication PMC6267549 (Clinical Pharmacokinetics, 2018).
“Also recorded” adds a separate entry of the source. Read-outs that look alike come from different tables or passages of the source.

Columns and labels:
[1] = SNAC plasma pharmacokinetics after ten once-daily doses of oral semaglutide; assay type: in vivo, human; conditions: for tmax,Day10: median (minimum, maximum)
Procedure, shortened: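 Oral tablets (300 mg SNAC) given once daily, 5 mg semaglutide days 1–5 then 10 mg days 6–10, with 120 mL water after >6 h fast and no intake for 30 min after. K3EDTA plasma sampled, including extra points within 24 h after last dose, stored at -20 °C. SNAC measured by LC-MS/MS after in-line solid-phase preparation against an analogue IS (5.00-2000 ng/mL, fivefold dilution above). AUC24 by linear trapezoid; Cmax and tmax observed.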

[2] = Semaglutide and SNAC urine bioanalysis / renal clearance; assay type: in vivo, human; conditions: for CLR: based on 0–36 h after the tenth dosing, geometric mean (CV)
Procedure, shortened: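 Urine collected pre-dose day 1 and fractionated over set intervals on days 10–11 after the tenth dose, then stored at -20 °C. 1% Triton X-100 added, 1 part per 9 parts urine. Semaglutide and SNAC quantified by the plasma LC-MS/MS methods with ranges corrected by 1.111. Renal clearance derived over 0–36 h after the tenth dose.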

[3] = Effect of haemodialysis on semaglutide and SNAC exposure in subjects with ESRD; assay type: in vivo, human
Procedure, shortened: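 ESRD subjects on haemodialysis three times weekly, started right after dosing (blood flow 500-600 mL/min, ultrafiltration 0-23 mL/min, low- or high-flux membranes). Semaglutide: observed AUC 144–148 h during day-16 dialysis divided by predicted AUC, with λz taken from inter-dialysis plasma levels at 76, 96, 120 and 144 h. SNAC: AUC4 on dialysis day 9 vs non-dialysis day 10, compared by log-scale linear model (dialysis, subject fixed).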

[4] = assay type: in vivo, human; conditions: once-daily oral semaglutide, not characterised in the trial
Procedure, shortened: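 Ten once-daily oral doses given, 5 mg for 5 days then 10 mg for 5 days, fasted. Plasma sampled pre-dose and to 504 h after the last dose, K3EDTA, stored at -20 °C. Semaglutide measured by LC-MS/MS after protein precipitation (0.729-60.8 nmol/L, 1/concentration² weighting). t½ = ln(2)/λz, with λz from log-linear regression on the terminal phase.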

[5] = subcutaneous administration; humans; cited from earlier work
[6] = subcutaneous administration; rats; cited from earlier work
[7] = subcutaneous administration; monkeys; cited from earlier work
[8] = mild renal impairment vs normal renal function
[9] = moderate renal impairment vs normal renal function
[10] = severe renal impairment vs normal renal function

O=C([O-])CCCCCCCNC(=O)c1ccccc1O.[Na+] [SNAC, sodium N-(8-[2-hydroxybenzoyl]amino) caprylate]
AUC24,Day10 ([1]; ESRD (n = 11), after tenth dose, geometric mean (CV)): 1471.4 (27.0) nmol·h/L | tmax,Day10 ([1]; ESRD (n = 11), after tenth dose): 0.83 (0.17, 5.00) h | estimated ratio Cmax,Day10 ([1]; ESRD vs normal renal function): 0.79 | estimated ratio of the AUC24,Day10 ([1]; ESRD vs normal renal function): 1.32 | AUC24,Day10 ([1]; mild renal impairment (n = 12), after tenth dose, geometric mean (CV)): 1311.6 (31.5) nmol·h/L | tmax,Day10 ([1]; mild renal impairment (n = 12), after tenth dose): 0.58 (0.33, 2.50) h | estimated ratio Cmax,Day10 [1, 8]: 0.94 | estimated ratio of the AUC24,Day10 [1, 8]: 1.19 | AUC24,Day10 ([1]; moderate renal impairment (n = 12), after tenth dose, geometric mean (CV)): 1335.9 (34.6) nmol·h/L | tmax,Day10 ([1]; moderate renal impairment (n = 12), after tenth dose): 0.67 (0.33, 6.00) h | estimated ratio Cmax,Day10 [1, 9]: 0.70 | estimated ratio of the AUC24,Day10 [1, 9]: 1.30 | AUC24,Day10 ([1]; normal renal function (n = 24), after tenth dose, geometric mean (CV)): 1028.8 (29.2) nmol·h/L | tmax,Day10 ([1]; normal renal function (n = 24), after tenth dose): 0.75 (0.33, 3.00) h | Cmax ([1]; read-out: Cmax,Day10, ESRD (n = 11), after tenth dose, geometric mean (CV)): 936 nM | AUC24,Day10 ([1]; severe renal impairment (n = 12), after tenth dose, geometric mean (CV)): 1522.8 (31.8) nmol·h/L | tmax,Day10 ([1]; severe renal impairment (n = 12), after tenth dose): 0.67 (0.17, 1.00) h | estimated ratio Cmax,Day10 [1, 10]: 1.06 | estimated ratio of the AUC24,Day10 [1, 10]: 1.49 | CLR ([2]; ESRD (n = 11)): 0.01 (508.51) L/h | CLR ([2]; mild renal impairment (n = 12)): 0.08 (87.88) L/h | CLR ([2]; moderate renal impairment (n = 12)): 0.09 (92.63) L/h | CLR ([2]; normal renal function (n = 24)): 0.06 (104.33) L/h | CLR ([2]; severe renal impairment (n = 12)): 0.04 (98.22) L/h | estimated ratio of AUC4 on day 9 during haemodialysis to AUC4 on day 10 ([3]; haemodialysis vs no haemodialysis): 0.95

CC[C@H](C)[C@H](NC(=O)[C@H](Cc1ccccc1)NC(=O)[C@H](CCC(=O)O)NC(=O)[C@H](CCCCNC(=O)COCCOCCNC(=O)COCCOCCNC(=O)CC[C@H](NC(=O)CCCCCCCCCCCCCCCCC(=O)O)C(=O)O)NC(=O)[C@H](C)NC(=O)[C@H](C)NC(=O)[C@H](CCC(N)=O)NC(=O)CNC(=O)[C@H](CCC(=O)O)NC(=O)[C@H](CC(C)C)NC(=O)[C@H](Cc1ccc(O)cc1)NC(=O)[C@H](CO)NC(=O)[C@H](CO)NC(=O)[C@@H](NC(=O)[C@H](CC(=O)O)NC(=O)[C@H](CO)NC(=O)[C@@H](NC(=O)[C@H](Cc1ccccc1)NC(=O)[C@@H](NC(=O)CNC(=O)[C@H](CCC(=O)O)NC(=O)C(C)(C)NC(=O)[C@@H](N)Cc1cnc[nH]1)[C@@H](C)O)[C@@H](C)O)C(C)C)C(=O)N[C@@H](C)C(=O)N[C@@H](Cc1c[nH]c2ccccc12)C(=O)N[C@@H](CC(C)C)C(=O)N[C@H](C(=O)N[C@@H](CCCNC(=N)N)C(=O)NCC(=O)N[C@@H](CCCNC(=N)N)C(=O)NCC(=O)O)C(C)C [semaglutide]
time to reach steady state (predicted) [4]: 4–5 weeks | detection in urine ([2]; urine samples days 10–11, except one subject in the ESRD group): not detected in urine; also recorded: not generally detected | AUC144–148 h,dial/AUC144–148 h,pred (estimated ratio) ([3]; observed during haemodialysis (day 16) over predicted): 0.97 | intact semaglutide in urine, of the administered dose [5]: 3.1% | intact semaglutide in urine, of the administered dose [6]: less than 1% | intact semaglutide in urine [7]: not detected
